# Measured values from PMC2787731 (Biochimica et biophysica acta, 2009).
# Several values for one entry are separate records, joined by “and”; a condition that tells them apart may be missing. Equal values may be shown once. Entries after “also recorded” stand apart in the source; their conditions may differ. Read-outs that look alike come from different tables or passages of the source.
# Experiments:
# recombinant CES1 [1] = target: T1, recombinant CES1 (Homo sapiens, UniProt P23141); assay: Inhibition of carboxylesterase activity of recombinant human CES1; format: biochemical; settings: for Inhibition of carboxylesterase activity of CES1 / Effect on carboxylesterase activity of recombinant CES1 (in words) / Mode of inhibition of recombinant CES1: pNPV; for Inhibition of carboxylesterase activity of CES1: concentration not given; for Mode of inhibition of recombinant CES1: curve fit of fractional inhibition, Dixon plots
# T1 sequence (P23141 18-567): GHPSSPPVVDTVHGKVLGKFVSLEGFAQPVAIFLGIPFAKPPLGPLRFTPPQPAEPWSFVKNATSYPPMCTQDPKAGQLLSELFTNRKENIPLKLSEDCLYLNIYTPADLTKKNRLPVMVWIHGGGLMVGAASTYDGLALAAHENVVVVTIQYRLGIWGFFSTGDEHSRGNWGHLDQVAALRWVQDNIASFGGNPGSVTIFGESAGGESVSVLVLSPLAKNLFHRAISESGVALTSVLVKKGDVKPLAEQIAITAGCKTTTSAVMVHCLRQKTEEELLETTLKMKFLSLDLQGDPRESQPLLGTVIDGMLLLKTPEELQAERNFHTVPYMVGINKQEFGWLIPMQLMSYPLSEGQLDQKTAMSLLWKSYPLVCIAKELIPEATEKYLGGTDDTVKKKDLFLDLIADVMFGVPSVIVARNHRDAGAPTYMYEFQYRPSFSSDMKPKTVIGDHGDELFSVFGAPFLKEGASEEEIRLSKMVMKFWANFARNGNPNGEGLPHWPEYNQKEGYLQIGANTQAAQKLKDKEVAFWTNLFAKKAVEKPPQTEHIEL
# [2] = target: T2, carboxylesterase activity of THP1 cell lysates (Homo sapiens, UniProt P23141); assay: Inhibition of carboxylesterase activity of THP1 cell lysates; format: biochemical
# T2 sequence (P23141 18-567): T1 sequence (P23141 18-567)
# [3] = system: THP1 macrophage foam cells; format: cell-based, human; settings: 10 μM; for Change in intracellular cholesteryl esters vs vehicle control: BSA only acceptor
# recombinant CES2 = target: T3, recombinant CES2 (Homo sapiens, UniProt O00748); assay: Inhibition of recombinant CES2 activity; format: biochemical
# T3 sequence (O00748 27-559): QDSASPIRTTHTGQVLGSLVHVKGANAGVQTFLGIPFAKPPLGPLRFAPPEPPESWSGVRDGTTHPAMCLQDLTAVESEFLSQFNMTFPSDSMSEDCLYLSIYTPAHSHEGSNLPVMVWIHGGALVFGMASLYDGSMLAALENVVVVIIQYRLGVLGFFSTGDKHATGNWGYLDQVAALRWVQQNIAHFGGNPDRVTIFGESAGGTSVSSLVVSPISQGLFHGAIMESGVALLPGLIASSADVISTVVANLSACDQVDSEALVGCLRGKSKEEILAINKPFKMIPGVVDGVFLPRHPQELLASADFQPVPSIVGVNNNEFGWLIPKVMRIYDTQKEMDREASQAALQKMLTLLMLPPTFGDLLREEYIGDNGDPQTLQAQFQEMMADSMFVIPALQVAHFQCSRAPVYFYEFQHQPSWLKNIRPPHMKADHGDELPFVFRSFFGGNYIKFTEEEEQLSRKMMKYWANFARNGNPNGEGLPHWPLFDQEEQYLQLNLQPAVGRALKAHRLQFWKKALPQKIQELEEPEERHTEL
# [4] = cited from earlier work
# recombinant CES1 [5] = target: T1, recombinant CES1; assay: Activity-based probe; format: biochemical
# Outline: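 Recombinant human CES1 was expressed in baculovirus-infected Spodoptera frugiperda cells and purified. The enzyme was preincubated with test compound for 30 min and then treated with the activity-based probe fluorophosphonate-biotin. IC50 was estimated from probe labelling.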
# recombinant CES1 [6] = target: T1, recombinant CES1; format: biochemical; settings: read-out: Inhibition of CES1 hydrolytic activity toward trans-permethrin, 20 μM AA; trans-permethrin 50 μM; 2% (w/v) fatty acid-free bovine serum albumin added
# [7] = target: T4, rat CES1 ortholog (Hydrolase A) (Rattus norvegicus, UniProt P16303); assay: Inhibition of rat CES1 ortholog; format: biochemical
# T4 sequence (P16303 19-565): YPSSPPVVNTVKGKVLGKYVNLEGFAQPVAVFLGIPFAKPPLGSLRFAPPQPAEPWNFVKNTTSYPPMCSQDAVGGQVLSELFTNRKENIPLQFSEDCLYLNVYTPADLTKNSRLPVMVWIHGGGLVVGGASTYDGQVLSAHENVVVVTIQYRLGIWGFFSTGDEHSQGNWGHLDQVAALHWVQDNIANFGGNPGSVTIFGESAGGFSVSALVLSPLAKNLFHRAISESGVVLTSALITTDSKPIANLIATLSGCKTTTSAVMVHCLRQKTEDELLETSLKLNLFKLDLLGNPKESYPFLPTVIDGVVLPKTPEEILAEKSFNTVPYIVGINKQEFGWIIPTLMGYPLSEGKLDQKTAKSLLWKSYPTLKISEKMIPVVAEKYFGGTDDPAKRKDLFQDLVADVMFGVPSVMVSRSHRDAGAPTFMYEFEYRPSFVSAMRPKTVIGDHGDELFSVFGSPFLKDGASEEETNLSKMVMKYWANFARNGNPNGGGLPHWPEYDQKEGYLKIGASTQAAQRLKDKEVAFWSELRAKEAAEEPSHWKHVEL
# [8] = system: intracellular carboxylesterase activity of THP1 cells; assay: Intracellular carboxylesterase activity in intact THP1 monocytes; format: cell-based, human; settings: 10 μM, 80 min, pNPV
# [9] = read-out: CES1 IC50, recombinant CES1, pNPV 500 μM, 15 min preincubation at 37°C
# [10] = CES1 IC50, recombinant CES1, pNPV 500 μM, 15 min preincubation at 37°C
# [11] = Cell lysate IC50, THP1 cell lysate, pNPV 500 μM, 15 min preincubation at 37°C
compound,measurement,setting,value
CC(C)CCC[C@@H](C)[C@H]1CC[C@H]2[C@@H]3C(=O)C=C4C[C@@H](O)CC[C@]4(C)[C@H]3CC[C@]12C [7-ketocholesterol],Inhibition of carboxylesterase activity of CES1,recombinant CES1 [1],< 15%
same,Inhibitory effect on carboxylesterase activity of THP1 cell lysates (in words),[2]; pNPV,little inhibitory activity; also recorded: minimal inhibitory effect
"CCCCC/C=C\CC1OC1C/C=C\C/C=C\CCCC(=O)O (stereo not drawn) [11,12-EET, 11,12-Epoxy-5Z,8Z,14Z-eicosatrienoic acid]",IC50,recombinant CES1 [1]; [9],27 ± 1 µM
"CCCCCC1OC1C/C=C\C/C=C\C/C=C\CCCC(=O)O (stereo not drawn) [14,15-EET]",IC50,recombinant CES1 [1]; [9],38 ± 1 µM
"CCCCC/C=C/C=C1/C(=O)C=C[C@@H]1C/C=C\CCCC(=O)O [15-deoxy-Δ^12,14-Prostaglandin J2]",IC50,recombinant CES1 [1]; [9],13 ± 3 µM
"CC(C)CC[C@@H](O)[C@@H](C)[C@H]1CC[C@H]2[C@@H]3CC=C4C[C@@H](O)CC[C@]4(C)[C@H]3CC[C@]12C [22(R)-HC, 22(R)-hydroxycholesterol]",Effect on carboxylesterase activity of recombinant CES1 (in words),recombinant CES1 [1],minimal activity
same,Change in free cholesterol levels vs vehicle control,[3]; 12 h,No change
same,Change in intracellular cholesteryl esters vs vehicle control,[3]; 12 h,significant reduction
same,Inhibition of carboxylesterase activity of THP1 cell lysate,"[2]; 50 μM oxysterol, pNPV",~ 30%
same,Inhibitory effect on carboxylesterase activity of THP1 cell lysates (in words),[2]; pNPV,little inhibitory activity
"CC(C)[C@@H](O)CC[C@@H](C)[C@H]1CC[C@H]2[C@@H]3CC=C4C[C@@H](O)CC[C@]4(C)[C@H]3CC[C@]12C [24(S)-HC, 24(S)-hydroxycholesterol]",Inhibitory effect on carboxylesterase activity of THP1 cell lysates (in words),[2]; pNPV,minimal inhibitory effect
same,Inhibitory effect on carboxylesterase activity of THP1 cell lysates (in words),"[2]; pNPV, listed as 24(S)-hydroxycholesterol",little inhibitory activity
"C[C@H](CCCC(C)(C)O)[C@H]1CC[C@H]2[C@@H]3CC=C4C[C@@H](O)CC[C@]4(C)[C@H]3CC[C@]12C [25-HC, 25-hydroxycholesterol]",Inhibition of carboxylesterase activity of CES1,recombinant CES1 [1],< 15%
same,Inhibitory effect on carboxylesterase activity of THP1 cell lysates (in words),[2]; pNPV,minimal inhibitory effect
same,Inhibitory effect on carboxylesterase activity of THP1 cell lysates (in words),"[2]; pNPV, listed as 25-hydroxycholesterol",little inhibitory activity
"C[C@@H](CO)CCC[C@@H](C)[C@H]1CC[C@H]2[C@@H]3CC=C4C[C@@H](O)CC[C@]4(C)[C@H]3CC[C@]12C [27-HC, 27-hydroxycholesterol]",IC50,recombinant CES1 [1],0.05 ± 0.02 µM
same,Ki,"recombinant CES1 [1]; Kiapp, recombinant CES1, ester substrate 4-MUBA, data not shown",0.0104 ± 0.0013 µM
same,Ki,"recombinant CES1 [1]; Kiapp, recombinant CES1, substrate pNPV, 15 min preincubation with enzyme",0.01 µM and 0.0101 µM
same,Mode of inhibition of recombinant CES1,recombinant CES1 [1],partial non-competitive inhibitor
same,inhibition at 0.5 µM,recombinant CES1 [1]; read-out: Maximum inhibition of CES1 activity,~67%
same,IC50,recombinant CES2,> 5 µM
same,Predicted solubility limit in aqueous solution,[4],0.52 µM
same,Change in intracellular cholesteryl esters vs vehicle control,[3]; 12 and 24 h,no significant changes
same,Change in free cholesterol levels vs vehicle control,[3]; 12 h,significantly reduced
same,Inhibition of carboxylesterase activity of THP1 cell lysate,"[2]; 50 μM oxysterol, pNPV",~ 78%
same,IC50,"[2]; IC50, carboxylesterase activity of THP1 whole-cell lysates, THP1 whole-cell lysates, pNPV",0.033 µM
same,IC50,recombinant CES1 [5],0.04 ± 0.02 µM
"CCCCC/C=C\C/C=C\C/C=C\C/C=C\CCCC(=O)O [AA, 5Z,8Z,11Z,14Z-Eicosatetraenoic acid]",inhibition at 20 µM,recombinant CES1 [6],14%
same,Ki,recombinant CES1 [1],1.7 µM
same,IC50,recombinant CES1 [1]; [10],2 ± 1 µM
same,Mode of inhibition of recombinant CES1,recombinant CES1 [1],noncompetitive inhibition model
same,IC50,[7],50 µM
same,IC50 toward rat CES1 relative to the human enzyme,[7]; rat vs human CES1,25 fold
same,IC50,recombinant CES2,> 100 µM
same,Inhibition of carboxylesterase activity of THP1 cell lysate,"[2]; 100 μM fatty acid, pNPV",~ 90%
same,IC50,[2]; [11],4 ± 1 µM
CCCCC[C@H](O)/C=C/[C@H]1[C@H](O)CC(=O)[C@@H]1C/C=C\CCCC(=O)O [Prostaglandin E2],IC50,recombinant CES1 [1]; [10],> 100 µM
CCCCC[C@H](O)/C=C/[C@@H]1[C@@H](C/C=C\CCCC(=O)O)[C@@H](O)C[C@H]1O [Prostaglandin F2α],IC50,recombinant CES1 [1]; [10],> 100 µM
C[C@H](CCC(=O)O)[C@H]1CC[C@H]2[C@@H]3[C@H](O)C[C@@H]4C[C@H](O)CC[C@]4(C)[C@H]3C[C@H](O)[C@]12C [cholate],IC50,"recombinant CES1 [1]; read-out: IC50, CES1 enzyme activity, data not shown",~7000 µM
CC(C)CCC[C@@H](C)[C@H]1CC[C@H]2[C@@H]3CC=C4C[C@@H](O)CC[C@]4(C)[C@H]3CC[C@]12C [cholesterol],Effect on carboxylesterase activity of recombinant CES1 (in words),recombinant CES1 [1],almost no effect
same,Inhibitory effect on carboxylesterase activity of THP1 cell lysates (in words),[2]; pNPV,little inhibitory activity; also recorded: no inhibitory effect
"C[C@H](CC[C@@H]1OC1(C)C)[C@H]1CC[C@H]2[C@@H]3CC=C4C[C@@H](O)CC[C@]4(C)[C@H]3CC[C@]12C [epoxycholesterol, 24(S),25-epoxycholesterol]",Change in free cholesterol levels vs vehicle control,[3]; 12 and 24 h,reduced
same,Change in intracellular cholesteryl esters vs vehicle control,[3]; 12 and 24 h,no significant changes
same,Inhibition of carboxylesterase activity of THP1 cell lysate,"[2]; 50 μM oxysterol, pNPV",~ 70%
same,IC50,[2]; [11],8.1 µM
"CCCCC/C=C\C/C=C\CCCCCCCC(=O)O [linoleic acid, 9Z,12Z-Octadecadienoic acid]",IC50,recombinant CES1 [1]; [10],9 ± 6 µM
same,IC50,[2]; [11],20 ± 3 µM
"CCCCCCCCCCCCCC(=O)O [myristic acid, Tetradecanoic acid]",IC50,recombinant CES1 [1]; [10],9 ± 3 µM
same,IC50,[2]; [11],28 ± 4 µM
"CCCC/C=C\CCCCCCCC(=O)O [myristoleic acid, 9Z-Tetradecenoic acid]",IC50,recombinant CES1 [1]; [10],12 ± 2 µM
same,IC50,[2]; [11],23 ± 6 µM
"CCCCCCCC/C=C\CCCCCCCC(=O)O [oleic acid, 9Z-Octadecenoic acid]",IC50,recombinant CES1 [1]; [10],7 ± 3 µM
same,IC50,[2]; [11],11 ± 4 µM
"CCCCCCCCCCCCCCCC(=O)O [palmitic acid, Hexadecanoic acid]",IC50,recombinant CES1 [1]; [10],25 ± 13 µM
same,IC50,[2]; [11],> 100 µM
CCOP(=O)(OCC)Oc1ccc([N+](=O)[O-])cc1 [paraoxon],Inhibition of intracellular carboxylesterase activity,[8],87%
"CCCCCCCCCCCCCCCCCC(=O)O [stearic acid, Octadecanoic acid]",IC50,recombinant CES1 [1]; [10],> 100 µM
same,IC50,[2]; [11],> 100 µM
"CCCCC/C=C\C/C=C\C/C=C\CCCCC(=O)O [γ-linolenic acid, 6Z,9Z,12Z-Octadecatrienoic acid]",IC50,recombinant CES1 [1]; [10],19 ± 10 µM
same,IC50,[2]; [11],23 ± 3 µM
